Measurements taken from ChEMBL document CHEMBL1795218, “Selective bone targeting 5-fluorouracil prodrugs: synthesis and preliminary biological evaluation” (Bioorg Med Chem, 2011).
pIC50: −log10 of the molar value. Active and inactive are the calls of the source. The calls are words filed in the database; no cut-off is given here. Residues, ends and D or L forms follow the SMILES beside them. *: point of attachment. Acetyl(5-fluorouracil-1-yl) = O=C(Cn1cc(F)c(=O)[nH]c1=O)*; X1 = O=C(CCC(=O)*)OCn1cc(F)c(=O)[nH]c1=O

Columns and labels:
Hydroxyapatite [1] = test: Binding affinity to bone mineral hydroxyapatite assessed as binding index after 0.5 hrs by UV-spectrophotometer analysis relative to 5-fluorouracil; design: concentration or dose not given beside the values
Hydroxyapatite [2] = test: Binding affinity to bone mineral hydroxyapatite assessed as binding index after 24 hrs by UV-spectrophotometer analysis relative to 5-fluorouracil; design: concentration or dose not given beside the values
In short: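 Hydroxyapatite (25 mg/ml) added to 5 ml conjugate solutions at 500 µg/ml (C0). Sonicated 5 min, then held in a 37 °C water bath for […] or over 24 h. Unbound conjugate read by UV at 254 nm against an absorbance–concentration calibration line. Tetracycline as positive control. Binding index given as mean ± SD, n = 3.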

HeLa [3] = test: Cytotoxicity against human HeLa cells after 3 days by MTT assay; assay type: functional, cell-based; details: 72 h
In short: (§1)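 MG-63 or HeLa cells plated at 5×10³ cells/well. Exposed to conjugates at 1–64 µM (5-FU-equivalent), with or without human plasma, for 72 h under 5% CO₂. MTT then added for 2 h and absorbance read at 490 nm. Mean and SD of three independent experiments.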

MG-63 [4] = test: Cytotoxicity against human MG63 cells after 3 days by MTT assay; assay type: functional, cell-based; details: MG-63, 72 h; in short: as §1
[5] = AUC in mouse; assay type: ADME, organism-based; details: plasma
[6] = Half life in mouse; assay type: ADME, organism-based; details: in vivo
[7] = Apparent volume of distribution in mouse; assay type: ADME, organism-based; details: in vivo, read-out: Vz
Femur [8] = test: Biodistribution in po dosed mouse femur after 1 hr; assay type: ADME, organism-based; details: in vivo
In short: (§2)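 Mice dosed orally. At 1 h or 12 h, kidney, liver, femur and blood collected. Organs rinsed in cold saline, blotted, extracted with methanol, diluted and centrifuged before analysis. Mean and SD of three independent experiments.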

Femur [9] = test: Biodistribution in po dosed mouse femur after 12 hrs; assay type: ADME, organism-based; details: in vivo; in short: as §2
Plasma [10] = test: Prodrug activation in 50% human plasma assessed as 5-fluorouracil release after 60 hrs by RP-HPLC analysis; assay type: cell-free
In short: (§3)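 Conjugates incubated at 37 °C in PBS pH 7.4 or in 50% (v/v in PBS) human plasma, with a little DMSO added for solubility. Released 5-FU measured by RP-HPLC at 1.0 mL/min, detection at 256 nm, 25 °C.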

Plasma [11] = test: Prodrug activation in 50% human plasma assessed as 5-fluorouracil release after 5 days by RP-HPLC analysis; assay type: cell-free; details: 120 h; in short: as §3
HeLa [12] = test: Cytotoxicity against human HeLa cells after 3 days by MTT assay in presence of 50% human plasma; assay type: functional, cell-based; in short: as §1
MG-63 [13] = test: Cytotoxicity against human MG63 cells after 3 days by MTT assay in presence of 50% human plasma; assay type: functional, cell-based; in short: as §1
Mus musculus = species on record: Mus musculus; test: Cmax in mouse; assay type: ADME, organism-based; details: in vivo
[14] = Prodrug activation in phosphate buffered saline at pH 7.4 assessed as 5-fluorouracil release after 60 hrs by RP-HPLC analysis; details: buffer, pH 7.4, 60 h; in short: as §3
[15] = Prodrug activation in phosphate buffered saline at pH 7.4 assessed as 5-fluorouracil release after 5 days by RP-HPLC analysis; details: buffer, pH 7.4, 120 h; in short: as §3

O=C(O)C[C@H](NC(=O)[C@H](CC(=O)O)NC(=O)[C@H](CC(=O)O)NC(=O)[C@H](CC(=O)O)NC(=O)Cn1cc(F)c(=O)[nH]c1=O)C(=O)O ({Acetyl(5-fluorouracil-1-yl)}-DDDD-OH)
Activity (Hydroxyapatite [1]): 14.3% | Activity (Hydroxyapatite [2]): 40.2%

O=C(O)C[C@H](NC(=O)[C@H](CC(=O)O)NC(=O)[C@H](CC(=O)O)NC(=O)[C@H](CC(=O)O)NC(=O)[C@H](CC(=O)O)NC(=O)CCC(=O)OCn1cc(F)c(=O)[nH]c1=O)C(=O)O (X1-DDDDD-OH)
Activity (Hydroxyapatite [1]): 13.4% | Activity (Hydroxyapatite [2]): 25.5%

O=c1[nH]cc(F)c(=O)[nH]1 [FLUOROURACIL]
Activity (Hydroxyapatite [1]): 0% | Activity (Hydroxyapatite [2]): 0% | pIC50 (HeLa [3]): 5.40 | pIC50 (MG-63 [4]): 5.10 | AUC [5]: 76600 ng·h/mL | half-life [6]: 4.36 h | Vd [7]: 24.1 L/kg | Drug uptake (Femur [8]): Active | Drug uptake (Femur [9]): Active

O=C(O)C[C@H](NC(=O)[C@H](CC(=O)O)NC(=O)[C@H](CC(=O)O)NC(=O)[C@H](CC(=O)O)NC(=O)CCC(=O)OCn1cc(F)c(=O)[nH]c1=O)C(=O)O (X1-DDDD-OH)
Activity (Hydroxyapatite [1]): 16.6% | Activity (Hydroxyapatite [2]): 42.5%

O=C(O)C[C@H](NC(=O)[C@H](CC(=O)O)NC(=O)[C@H](CC(=O)O)NC(=O)[C@H](CC(=O)O)NC(=O)[C@H](CC(=O)O)NC(=O)Cn1cc(F)c(=O)[nH]c1=O)C(=O)O ({Acetyl(5-fluorouracil-1-yl)}-DDDDD-OH)
Activity (Hydroxyapatite [1]): 11.6% | Activity (Hydroxyapatite [2]): 19.8%

O=C(O)C[C@H](NC(=O)[C@H](CC(=O)O)NC(=O)[C@H](CC(=O)O)NC(=O)[C@H](CC(=O)O)NC(=O)[C@H](CC(=O)O)NC(=O)[C@H](CC(=O)O)NC(=O)CCC(=O)OCn1cc(F)c(=O)[nH]c1=O)C(=O)O (X1-DDDDDD-OH)
Activity (Hydroxyapatite [1]): 37.8% | Activity (Hydroxyapatite [2]): 69.7% | Activity (Plasma [10]): 60.3% | Activity (Plasma [11]): 80% | pIC50 (HeLa [3]): < 4.19 | pIC50 (MG-63 [4]): < 4.19 | Activity (HeLa [12]): Active | Activity (MG-63 [13]): Active | AUC [5]: 90100 ng·h/mL | half-life [6]: 6.75 h | Vd [7]: 32.2 L/kg | Cmax (Mus musculus): 51100 µg/mL | Drug uptake (Femur [8]): Active | Drug uptake (Femur [9]): Active

O=C(O)C[C@H](NC(=O)[C@H](CC(=O)O)NC(=O)[C@H](CC(=O)O)NC(=O)[C@H](CC(=O)O)NC(=O)[C@H](CC(=O)O)NC(=O)[C@H](CC(=O)O)NC(=O)Cn1cc(F)c(=O)[nH]c1=O)C(=O)O ({Acetyl(5-fluorouracil-1-yl)}-DDDDDD-OH)
Activity (Hydroxyapatite [1]): 31.4% | Activity (Hydroxyapatite [2]): 62.7% | Activity (Plasma [10]): 47.4% | Activity (Plasma [11]): 60% | Activity [14]: 3.2% | Activity [15]: 5% | pIC50 (HeLa [3]): < 4.19 | pIC50 (MG-63 [4]): < 4.19 | Activity (HeLa [12]): Active | Activity (MG-63 [13]): Active | AUC [5]: 76600 ng·h/mL | half-life [6]: 4.36 h | Vd [7]: 24.1 L/kg | Cmax (Mus musculus): 42400 µg/mL | Drug uptake (Femur [8]): Active | Drug uptake (Femur [9]): Active

CN(C)[C@@H]1C(O)=C(C(N)=O)C(=O)[C@@]2(O)C(O)=C3C(=O)c4c(O)cccc4[C@@](C)(O)[C@H]3C[C@@H]12
Activity (Hydroxyapatite [1]): 24.1% | Activity (Hydroxyapatite [2]): 56.2%
